Holding throughout (format): functional
Experiment [1] deals with Streptococcus pneumoniae. Briefly: Antimicrobial activity against Streptococcus pneumoniae ATCC 49619. Summed up: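 MICs determined by broth microdilution as recommended by CLSI. Agents tested included tetracycline, doxycycline, penicillin G, erythromycin and chloramphenicol. Tigecycline results were interpreted against FDA breakpoints.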
The test system of experiment [2] is Streptococcus pneumoniae. Briefly: Antimicrobial susceptibility of tetracycline-resistant Streptococcus pneumoniae from respiratory tract disease patient assessed as percent resistant isolates. The method in brief:
(§1)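 MICs determined for all tetracycline-resistant isolates by broth microdilution per CLSI recommendations. Agents tested included tetracycline, doxycycline, penicillin G, erythromycin and chloramphenicol. FDA breakpoints were applied to categorize tigecycline results.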

Experiment [3] relates to Streptococcus pneumoniae. Nature of the experiment: Antimicrobial susceptibility of tetracycline-resistant Streptococcus pneumoniae from respiratory tract disease patient assessed as percent susceptible isolates. The method in brief:
as §1

This passage reports MIC50, MIC90 and Activity results from ChEMBL document CHEMBL1145535, “Clonal diversity and resistance mechanisms in tetracycline-nonsusceptible Streptococcus pneumoniae isolates in Poland” (2007).

Converted amounts (≈) assume the structure as drawn.

On to `CCC[C@@H]1C[C@@H](C(=O)N[C@@H]([C@H]2O[C@H](SC)[C@H](O)[C@@H](O)[C@H]2O)[C@H](C)Cl)N(C)C1` [CLINDAMYCIN], for which the MIC50 in experiment [1] was ≤ 0.03 mg/L. For the same compound, the MIC90 in experiment [1] is > 4 mg/L. In addition, the Activity in experiment [2] is reported as 23.1%; in experiment [3] it was 76.9%.

For the compound `CN(C)c1cc(NC(=O)CNC(C)(C)C)c(O)c2c1C[C@H]1C[C@H]3[C@H](N(C)C)C(O)=C(C(N)=O)C(=O)[C@@]3(O)C(O)=C1C2=O` [TIGECYCLINE], in experiment [1], the MIC50 was found to be 0.015 mg/L (≈ 0.0256 µM) and the MIC90 turned out to be 0.03 mg/L (≈ 0.0512 µM). Also, the Activity in experiment [3] is on record as 100%.

`C[C@H]1COc2c(N3CCN(C)CC3)c(F)cc3c(=O)c(C(=O)O)cn1c23.C[C@H]1COc2c(N3CCN(C)CC3)c(F)cc3c(=O)c(C(=O)O)cn1c23.O` [LEVOFLOXACIN]: the MIC50 in experiment [1] came out at 1 mg/L. In addition, the MIC90 in experiment [1] was 1 mg/L. The Activity is reported as 0.4% in experiment [2] and 98.8% in experiment [3].

Take `CO[C@H]1/C=C/O[C@@]2(C)Oc3c(C)c(O)c4c(O)c(c(/C=N/N5CCN(C)CC5)c(O)c4c3C2=O)NC(=O)/C(C)=C\C=C\[C@H](C)[C@H](O)[C@@H](C)[C@@H](O)[C@@H](C)[C@H](OC(C)=O)[C@@H]1C` [RIFAMPIN]: in experiment [1], the MIC50 was ≤ 0.03 mg/L and the MIC90 is ≤ 0.03 mg/L. Further, the Activity in experiment [2] was found to be 0.8%. Besides, in experiment [3], the Activity is on record as 98.8%.

In experiment [1], `CN(C)[C@@H]1C(O)=C(C(N)=O)C(=O)[C@@]2(O)C(O)=C3C(=O)c4c(O)cccc4[C@@](C)(O)[C@H]3C[C@@H]12` [TETRACYCLINE] showed an MIC50 of 32 mg/L (≈ 72 µM) and an MIC90 of 64 mg/L (≈ 144 µM). Also, in experiment [2], the Activity was 100%.

In experiment [1], `COc1cc(Cc2cnc(N)nc2N)cc(OC)c1OC` [TRIMETHOPRIM] displayed an MIC50 of 2 mg/L (≈ 6.89 µM) and an MIC90 of 8 mg/L (≈ 27.6 µM). In addition, the Activity in experiment [2] came to 38.4%. Also, the Activity in experiment [3] stood at 30.2%.

Turning to `C[C@H]1c2cccc(O)c2C(=O)C2=C(O)[C@]3(O)C(=O)C(C(N)=O)=C(O)[C@@H](N(C)C)[C@@H]3[C@@H](O)[C@@H]21.O` [DOXYCYCLINE], in experiment [1], the MIC50 turned out to be 4 mg/L and the MIC90 stood at 8 mg/L. For the same compound, the Activity in experiment [2] amounted to 25.2%. Besides, the Activity in experiment [3] is 19.9%.

In experiment [1], `CO/N=C(\C(=O)N[C@@H]1C(=O)N2C(C(=O)O)=C(COC(C)=O)CS[C@H]12)c1csc(N)n1` [CEFOTAXIME] had an MIC50 of 0.015 mg/L (≈ 0.0329 µM) and an MIC90 of 1 mg/L (≈ 2.2 µM). Besides, the Activity in experiment [2] worked out at 2.1%. Further, in experiment [3], the Activity worked out at 93.8%.

Turning to `CC(=O)NC[C@H]1CN(c2ccc(N3CCOCC3)c(F)c2)C(=O)O1` [LINEZOLID], in experiment [1], the MIC50 is 1 mg/L (≈ 2.96 µM) and the MIC90 came to 1 mg/L (≈ 2.96 µM). The Activity in experiment [3] amounted to 100%.

Regarding `CN[C@H](CC(C)C)C(=O)N[C@H]1C(=O)N[C@@H](CC(N)=O)C(=O)N[C@H]2C(=O)N[C@H]3C(=O)N[C@H](C(=O)N[C@H](C(=O)O)c4cc(O)cc(O)c4-c4cc3ccc4O)[C@H](O)c3ccc(c(Cl)c3)Oc3cc2cc(c3O[C@@H]2O[C@H](CO)[C@@H](O)[C@H](O)[C@H]2O[C@H]2C[C@](C)(N)[C@H](O)[C@H](C)O2)Oc2ccc(cc2Cl)[C@H]1O` [VANCOMYCIN], in experiment [1], the MIC50 came out at 0.25 mg/L (≈ 0.173 µM) and the MIC90 was 0.5 mg/L (≈ 0.345 µM). In experiment [3], the Activity is given as 100%.

As to `CC[C@H]1OC(=O)[C@H](C)[C@@H](O[C@H]2C[C@@](C)(OC)[C@@H](O)[C@H](C)O2)[C@H](C)[C@@H](O[C@@H]2O[C@H](C)C[C@H](N(C)C)[C@H]2O)[C@](C)(O)C[C@@H](C)C(=O)[C@H](C)[C@@H](O)[C@]1(C)O` [ERYTHROMYCIN], in experiment [1], the MIC50 is ≤ 0.25 mg/L and the MIC90 is > 16 mg/L. In addition, the Activity in experiment [2] turned out to be 26.4%. Moreover, the Activity in experiment [3] was determined as 72.4%.

Turning to `CC[C@H]1OC(=O)[C@H](C)C(=O)[C@H](C)[C@@H](O[C@@H]2O[C@H](C)C[C@H](N(C)C)[C@H]2O)[C@](C)(OC)C[C@@H](C)C(=O)[C@H](C)[C@H]2N(CCCCn3cnc(-c4cccnc4)c3)C(=O)O[C@]12C` [TELITHROMYCIN], in experiment [1], the MIC50 is ≤ 0.015 mg/L and the MIC90 was ≤ 0.015 mg/L. For the same compound, the Activity in experiment [2] is listed as 0.4%. Besides, the Activity in experiment [3] was found to be 98.8%.

For `CN(C)c1ccc(O)c2c1C[C@H]1C[C@H]3[C@H](N(C)C)C(O)=C(C(N)=O)C(=O)[C@@]3(O)C(O)=C1C2=O` [MINOCYCLINE], in experiment [1], the MIC50 came out at 4 mg/L (≈ 8.74 µM) and the MIC90 came to 8 mg/L (≈ 17.5 µM). The Activity in experiment [2] worked out at 38.8%. Moreover, the Activity in experiment [3] is 24.4%.

In the case of `CC1(C)S[C@@H]2[C@H](NC(=O)Cc3ccccc3)C(=O)N2[C@H]1C(=O)O` [PENICILLIN G], in experiment [1], the MIC50 turned out to be 0.015 mg/L (≈ 0.0449 µM) and the MIC90 worked out at 2 mg/L (≈ 5.98 µM). The Activity in experiment [2] is reported as 14.9%. Besides, the Activity in experiment [3] is on record as 74%.

Consider `C[C@@H](O)[C@H]1C(=O)N2C(C(=O)O)=C(S[C@@H]3CN[C@H](C(=O)N(C)C)C3)[C@H](C)[C@H]12` [MEROPENEM], for which, in experiment [1], the MIC50 was ≤ 0.015 mg/L and the MIC90 is 0.5 mg/L (≈ 1.3 µM). The Activity in experiment [2] was 0.4%. The Activity in experiment [3] came to 86.8%.

In experiment [1], `O=C(N[C@H](CO)[C@H](O)c1ccc([N+](=O)[O-])cc1)C(Cl)Cl` [CHLORAMPHENICOL] gave an MIC50 of 4 mg/L (≈ 12.4 µM) and an MIC90 of 16 mg/L (≈ 49.5 µM). Moreover, the Activity in experiment [2] came to 39.2%. The Activity in experiment [3] worked out at 70.7%.

As usually defined, the MIC50 is the lowest concentration that inhibits either 50% of growth or 50% of the strains tested, depending on the study. Lower therefore signals greater potency. As a reminder, the MIC90 is the lowest concentration that inhibits either 90% of growth or 90% of the strains tested, depending on the study. High values mean weaker potency, low ones greater potency.
